We go through 19 molecules from publication PMC4857052 (Molecular pharmacology, 2012).

One data set deals with 5FURes T. b. brucei. As to the kind of experiment: Alamar blue drug sensitivity assay, 5FURes. The format is cell-based, Trypanosoma brucei brucei. The conditions noted are these: for EC50: Trypanosoma brucei, read-out: EC50, 5FURes, Mean; for RF, 5FURes: resistance factor: IC50(resistant clone)/IC50(WT). Put shortly: (§1)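 Bloodstream-form T. b. brucei s427 grown in HMI-9 with 10% FBS at 37°C under 5% CO2. Resistant lines were made by months of stepwise-increasing exposure to the analog, then cloned by limiting dilution. Viability was read by resazurin (Alamar blue) reduction. Thymidine rescue was tested by adding 100 μM thymidine.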
In general terms: Alamar Blue is a resazurin reagent that responds to reducing activity.

Data set [1] concerns T. b. brucei bloodstream forms strain 427 WT. As to the kind of experiment: Alamar blue drug sensitivity assay, wild-type. The note with it: for EC50: Trypanosoma brucei, read-out: EC50, WT, Mean, Alamar blue assay, wild-type sensitive control strain; for effect on bloodstream trypanosomes (in words): Alamar blue viability assay. The format is cell-based, Trypanosoma brucei brucei. Put shortly:
as §1

A further data set has as its system 5FOARes T. b. brucei. As to the kind of experiment: Alamar blue drug sensitivity assay, 5FOARes. The format is cell-based, Trypanosoma brucei brucei. The note with it: for EC50: Trypanosoma brucei, read-out: EC50, 5FOARes, Mean; for RF, 5FOARes: resistance factor: IC50(resistant clone)/IC50(WT). Put shortly: as §1
A further data set relates to 5F-2′dURes T. b. brucei. As to the kind of experiment: Alamar blue drug sensitivity assay, 5F-2′dURes. The format is cell-based, Trypanosoma brucei brucei. The note with it: for EC50: Trypanosoma brucei, read-out: EC50, 5F-2′dURes, Mean; for RF, 5F-2′dURes: resistance factor: IC50(resistant clone)/IC50(WT). In a few lines:
as §1

In a further data set the target is TbU1. The conditions noted are these: procyclic forms (PCF), NE = no effect on uptake at concentration indicated, ref De Koning and Jarvis (1998), Papageorgiou et al. (2005), Gudin et al. (2006), cited from earlier work; for Ki: read-out: Ki, U1.
The subject of data set [2] is s427WT T. b. brucei bloodstream forms. As to the kind of experiment: Kinetic parameters of pyrimidine transport in wild-type bloodstream forms. The data set is classed as cell-based, Trypanosoma brucei brucei. The conditions noted are these: [3H]-permeant; strain s427WT. Put shortly: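 Log-phase cells were washed into HEPES/bicarbonate glucose buffer (pH 7.3) at 1 × 10^8/ml and mixed with an equal volume of [3H]-permeant, with or without unlabeled competitor, at ambient temperature. Uptake was stopped with ice-cold buffer containing saturating unlabeled permeant, then cells were spun through oil. Counts were corrected for nonspecific binding and Km, Vmax and Ki obtained by curve fitting. Runs were in triplicate. Thymidine: 10 μM label, 15 min. Orotic acid: 10 min.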

Another data set concerns the target 5-FURes T. b. brucei. As to the kind of experiment: Pyrimidine transport in 5-FURes bloodstream forms. The data set is classed as cell-based, Trypanosoma brucei brucei.
A further data set concerns TbU3. As to the kind of experiment: [3H]-uridine transport in bloodstream forms. The data set is classed as cell-based, Trypanosoma brucei brucei. The conditions noted are these: 2.5 μM [3H]-uridine, 0-30 min.
The subject of the next data set is TbU3 uracil transporter. As to the kind of experiment: [3H]-uracil transport in bloodstream forms. The data set is classed as cell-based, Trypanosoma brucei brucei.
In data set [3] the test system is TbT1 (P1-type nucleoside transporter). As to the kind of experiment: [3H]-thymidine transport in bloodstream forms. The format is cell-based, Trypanosoma brucei brucei. The note with it: bloodstream forms.
The subject of data set [4] is T. b. brucei bloodstream forms. As to the kind of experiment: Uptake of other radiolabeled pyrimidines by wild-type bloodstream forms. The conditions noted are these: over 15 min; 2.5 μM [3H]-2′-deoxycytidine, 0.25 μM [3H]-cytosine, 1 μM [3H]-thymine. The data set is classed as cell-based, Trypanosoma brucei brucei.

One may read the EC50 as the concentration at which the effect is half-maximal. Consider `O=c1[nH]c(=O)n([C@H]2C[C@H](O)[C@@H](CO)O2)cc1Cl` [5Cl-2’-dUrd, 5-chloro-2′-deoxyuridine], for which the “fold more sensitive than wild-type” value with 5FURes T. b. brucei (5-FURes) is listed as 15 fold. Also, in the data set with 5FURes T. b. brucei, the EC50 was determined as 3.7 µM and the “RF, 5FURes” value is 0.07. Also, the concentration for a half-maximal effect (EC50) in [1] was 54 µM. Further, in the data set with 5FOARes T. b. brucei, the concentration giving a half-maximal response (EC50) amounted to 91 µM and the “RF, 5FOARes” value is 1.7. Also, in the data set with 5F-2′dURes T. b. brucei, the concentration giving a half-maximal response (EC50) worked out at 22 µM and the “RF, 5F-2′dURes” value worked out at 0.4.
One may read the Ki as a dissociation constant, usually derived from enzyme kinetics or from competition with a known ligand. Regarding `Cn1c(=O)cc[nH]c1=O` [3-Methyluracil], on TbU1, the inhibition constant Ki was 1620 ± 350 µM.
As to `O=c1ccn([C@H]2CC[C@@H](CO)O2)c(=O)[nH]1` [2’,3′-dideoxyuridine, 2′,3′-dideoxyuridine], the “effect on bloodstream trypanosomes (in words)” value in data set [1] is “no effect up to at least 1 mM”.
`O=C1CCNC(=O)N1` [5,6-Dihydrouracil]: the inhibition constant (Ki) at TbU1 was 830 ± 200 µM.
Turning to `Nc1nc(=O)[nH]cc1F` [5-fluorocytosine], the “effect on bloodstream trypanosomes (in words)” value in data set [1] is “no effect up to at least 1 mM”.
On the same count and under the same terms, to `C[C@H]1O[C@@H](n2cc(F)c(=O)[nH]c2=O)[C@H](O)[C@@H]1O` [5-fluoro-5′deoxyuridine] belongs “no effect up to at least 1 mM”.
What is called Km is the concentration of substrate that gives half-maximal velocity. Turning to `O=c1ccn([C@@H]2O[C@H](CO)[C@@H](O)[C@H]2O)c(=O)[nH]1` [Uridine], the inhibitory constant (Ki) on TbU1 was 33 ± 5 µM; at 5-FURes T. b. brucei (read-out: Ki for [3H]-uracil transport in 5-FURes, n = 3), approximately 10000 µM. Besides, the Km in [2] is 9.5 ± 2.7 mM; in the data set on TbU3 uracil transporter (read-out: Km, U3, bloodstream forms (BSF), Km of the permeant itself), 9.5 ± 2.7 mM. Besides, in [2], the Vmax is recorded as 16 ± 4 pmol (10^7 cells)^−1s^−1. Also, the “rate of [3H]-uridine transport” value in the data set with TbU3 is given as 0.0043 ± 0.0003 pmol(10^7 cells)^−1s^−1. Besides, the “inhibition of [3H]-uracil uptake” value with TbU3 uracil transporter (10 mM of the nucleoside, 0.15 μM [3H]-uracil) is reported as ~ 50%.
With `O=c1[nH]cc(F)c(=O)[nH]1` [5-Fluorouracil, 5-fluorouracil], at TbU1, the inhibition constant (Ki) is 3 ± 0.8 µM. For the same molecule, in the data set with 5FURes T. b. brucei, the EC50 came to 4710 µM and the “RF, 5FURes” value amounted to 131. In addition, the “effect on [3H]-thymidine transport (in words)” value in data set [3] was “little or no effect”. In data set [2], the Michaelis constant (Km) amounted to 0.0025 ± 1e-05 mM and the Vmax is given as 0.27 ± 0.02 pmol (10^7 cells)^−1s^−1. Also, in the data set on 5-FURes T. b. brucei (0.5 μM [3H]-5-FU, n = 3), the “reduction of [3H]-5-FU transport in 5-FURes relative to wild-type” value was 76% ± 6. Besides, in the data set with 5-FURes T. b. brucei ([3H]-permeant, strain 5-FURes), the Michaelis-Menten constant (Km) worked out at 0.0023 ± 0.0004 mM. The half-maximal effective concentration (EC50) in [1] is 35.9 µM. Besides, in the data set on 5FOARes T. b. brucei, the EC50 was determined as 448 µM and the “RF, 5FOARes” value worked out at 13. In the data set with 5F-2′dURes T. b. brucei, the EC50 is 76.1 µM and the “RF, 5F-2′dURes” value came out at 2.1.
Take `Nc1ccn([C@H]2C[C@H](O)[C@@H](CO)O2)c(=O)n1` [2′-deoxycytidine]: the “accumulation of radiolabeled permeant (in words)” value in [4] was “just detectable accumulation”.
For the molecule `Nc1nc2nc[nH]c2c(=O)[nH]1` [Guanine], the Ki on TbU1 is more than 25 µM.
For `O=c1[nH]ccc(=S)[nH]1` [4-Thiouracil], on TbU1, the inhibitory constant (Ki) is 22 ± 7 µM.
For `C[C@H]1O[C@@H](n2ccc(=O)[nH]c2=O)[C@H](O)[C@@H]1O` [5′-deoxyuridine], in data set [1], the “effect on bloodstream trypanosomes (in words)” value is “no effect up to at least 1 mM”.
Same read-out and setting: under `O=c1ccn([C@@H]2O[C@H](CO)C[C@H]2O)c(=O)[nH]1` [3′-deoxyuridine] stands “no effect up to at least 1 mM”; under `O=c1ccn([C@@H]2O[C@H](CO)[C@@H](O)[C@H]2O)c(=S)[nH]1` [2-thiouridine], “no effect up to at least 1 mM”.
In the case of `O=c1[nH]c(=O)c2[nH]c(=O)[nH]c2[nH]1` [Uric acid], the “Ki, U1” value at TbU1 is given as “NE, 1000”.
Consider `Cc1cc(=O)[nH]c(=O)[nH]1` [6-Methyluracil], for which, on TbU1, the Ki was more than 2500 µM.
Turning to `Nc1nc(=O)n([C@@H]2O[C@H](CO)[C@@H](O)[C@H]2O)cc1F` [5-fluorocytidine], in data set [1], the “effect on bloodstream trypanosomes (in words)” value is “no effect up to at least 1 mM”.
Turning to `O=C1C=CNC(=O)C1` [3-Deazauracil], the Ki on TbU1 is more than 2500 µM.
For `O=c1[nH]cc(Cl)c(=O)[nH]1` [5-Chlorouracil], on TbU1, the Ki is 900 ± 140 µM.
